Measurements from ChEMBL document CHEMBL1154352, “Toll-like receptor 7 selective synthetic oligoribonucleotide agonists: synthesis and structure-activity relationship studies” (J Med Chem, 2009).
Activity calls are given as the source filed them. The rule behind the calls is not given here.

Columns and labels:
[1] = target: T1, Toll-like receptor 7 (Homo sapiens) (UniProt Q9NYK1); assay: Activation of human TLR7 expressed in HEK293XL assessed as fold induction of NF-kappaB activity at 50 ug/ml after 18 hrs by reporter gene assay relative to control
T1 sequence (whole entry): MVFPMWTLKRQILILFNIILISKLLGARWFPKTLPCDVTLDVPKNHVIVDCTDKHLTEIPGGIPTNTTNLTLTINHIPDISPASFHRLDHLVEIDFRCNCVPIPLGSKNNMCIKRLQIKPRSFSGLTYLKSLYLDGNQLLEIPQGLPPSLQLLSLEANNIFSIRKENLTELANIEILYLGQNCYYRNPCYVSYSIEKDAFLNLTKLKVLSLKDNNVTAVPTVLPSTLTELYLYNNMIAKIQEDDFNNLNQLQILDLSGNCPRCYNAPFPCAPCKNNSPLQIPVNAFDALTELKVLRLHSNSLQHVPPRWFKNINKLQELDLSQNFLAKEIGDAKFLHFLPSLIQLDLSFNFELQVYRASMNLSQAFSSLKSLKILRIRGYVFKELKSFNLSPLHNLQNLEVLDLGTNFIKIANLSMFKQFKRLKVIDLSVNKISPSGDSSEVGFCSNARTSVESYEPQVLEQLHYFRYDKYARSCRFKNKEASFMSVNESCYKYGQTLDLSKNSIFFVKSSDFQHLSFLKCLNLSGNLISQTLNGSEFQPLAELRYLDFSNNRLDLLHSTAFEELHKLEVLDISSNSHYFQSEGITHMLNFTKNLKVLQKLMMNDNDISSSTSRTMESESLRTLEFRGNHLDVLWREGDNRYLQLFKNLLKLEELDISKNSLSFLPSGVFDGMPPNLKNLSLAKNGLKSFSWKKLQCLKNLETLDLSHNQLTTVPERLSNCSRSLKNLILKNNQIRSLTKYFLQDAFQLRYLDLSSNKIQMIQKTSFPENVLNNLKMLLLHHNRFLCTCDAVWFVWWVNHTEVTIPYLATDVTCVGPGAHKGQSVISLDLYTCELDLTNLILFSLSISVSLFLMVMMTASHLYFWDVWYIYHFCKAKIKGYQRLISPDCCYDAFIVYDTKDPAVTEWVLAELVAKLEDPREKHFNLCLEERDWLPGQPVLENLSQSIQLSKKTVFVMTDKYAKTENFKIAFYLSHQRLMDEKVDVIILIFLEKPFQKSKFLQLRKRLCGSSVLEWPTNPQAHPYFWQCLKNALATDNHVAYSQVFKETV
In short: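 HEK293 cells stably expressing human TLR7 or TLR8, transiently transfected with SEAP reporter plasmid; medium replaced, SIMRA compounds added, 18 h incubation. Supernatant SEAP measured by QuantiBlue; expressed as fold increase in NF-κB activity over PBS control. Tabulated data at 50 μg/mL, representative of three independent experiments.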

[2] = organism: Homo sapiens; assay: Ratio of human TLR7 activity to human TLR8 activity
In short: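 TLR7/TLR8 ratio computed from fold NF-κB (SEAP reporter) activation in HEK293 cells stably expressing human TLR7 versus TLR8, compounds at 50 μg/mL, 18 h exposure; representative of three independent experiments.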

[3] = target: T2, Toll-like receptor 9 (Mus musculus) (UniProt Q9EQU3); assay: Activation of mouse TLR9 expressed in HEK293 assessed as induction of NF-kappaB activity reporter gene assay; assay type: cell-based
T2 sequence (whole entry): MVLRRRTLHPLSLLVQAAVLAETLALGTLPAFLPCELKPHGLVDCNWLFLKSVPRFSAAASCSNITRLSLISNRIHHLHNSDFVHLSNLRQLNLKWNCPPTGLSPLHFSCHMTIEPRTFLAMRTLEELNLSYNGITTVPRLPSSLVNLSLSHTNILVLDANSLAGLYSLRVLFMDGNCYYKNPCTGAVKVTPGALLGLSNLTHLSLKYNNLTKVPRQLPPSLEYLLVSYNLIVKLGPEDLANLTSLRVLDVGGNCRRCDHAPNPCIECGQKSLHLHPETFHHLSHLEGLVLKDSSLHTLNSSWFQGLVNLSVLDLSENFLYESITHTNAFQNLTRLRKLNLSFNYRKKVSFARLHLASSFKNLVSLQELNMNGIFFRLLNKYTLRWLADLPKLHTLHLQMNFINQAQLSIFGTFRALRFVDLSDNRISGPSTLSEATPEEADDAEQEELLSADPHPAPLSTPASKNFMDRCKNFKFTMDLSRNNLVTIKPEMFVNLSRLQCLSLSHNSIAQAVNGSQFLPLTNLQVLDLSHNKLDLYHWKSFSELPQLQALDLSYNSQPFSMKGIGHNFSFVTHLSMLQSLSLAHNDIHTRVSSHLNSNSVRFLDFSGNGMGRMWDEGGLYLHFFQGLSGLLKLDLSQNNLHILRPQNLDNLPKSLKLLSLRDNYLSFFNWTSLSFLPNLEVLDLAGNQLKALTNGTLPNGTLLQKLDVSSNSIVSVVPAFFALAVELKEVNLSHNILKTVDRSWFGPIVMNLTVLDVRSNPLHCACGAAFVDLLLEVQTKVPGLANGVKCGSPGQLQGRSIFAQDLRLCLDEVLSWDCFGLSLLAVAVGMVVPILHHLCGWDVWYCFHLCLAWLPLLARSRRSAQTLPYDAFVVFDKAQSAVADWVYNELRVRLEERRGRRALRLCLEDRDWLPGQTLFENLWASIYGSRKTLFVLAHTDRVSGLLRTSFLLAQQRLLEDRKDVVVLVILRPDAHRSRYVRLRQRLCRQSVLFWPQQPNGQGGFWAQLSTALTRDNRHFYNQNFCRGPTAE

[4] = system: Splenocyte; assay: Immunomodulatory activity in C57BL/6 mouse splenocytes bearing TLR7 receptor assessed as IL6 release at 100 ug/ml after 24 hrs by ELISA; assay type: functional, cell-based
In short: (§1)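 C57BL/6 splenocytes in RPMI 1640 with 10% FBS, penicillin/streptomycin, 2 mM L-glutamine, plated at 5 × 10^6 cells/mL; compounds in PBS added, 37 °C for 24 h. Supernatant IL-12 and IL-6 by ELISA; representative of three independent experiments.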

[5] = system: Splenocyte; assay: Immunomodulatory activity in C57BL/6 mouse splenocytes bearing TLR7 receptor assessed as IL12 release at 100 ug/ml after 24 hrs by ELISA; assay type: functional, cell-based; in short: as §1
[6] = system: PBMC; assay: Immunomodulatory activity in human PBMC assessed as induction of IL12 at 100 ug/ml after 24 hrs; assay type: functional, cell-based
In short: (§2)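 Human PBMCs plated at 5 × 10^6 cells/mL; compounds dissolved in PBS added at various concentrations, 37 °C for 24 h. Supernatant cytokines/chemokines quantified with human Luminex multiplex kit.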

[7] = system: PBMC; assay: Immunomodulatory activity in human PBMC assessed as induction of TNFalpha at 100 ug/ml after 24 hrs; assay type: functional, cell-based; in short: as §2
[8] = system: PBMC; assay: Immunomodulatory activity in human PBMC assessed as induction of IFN-alpha at 100 ug/ml after 24 hrs

Structure (SMILES)	fold change (FC) [1]	Ratio [2]	Activity [3]	Activity [4]	Activity [5]	Activity [6]	Activity [7]	IFN-alpha [8]	Activity [2]
Nc1ccn([C@@H]2O[C@H](COP(=O)(S)O[C@H]3[C@@H](O)[C@H](n4cnc5c(N)ncnc54)O[C@@H]3COP(=O)(S)O[C@H]3[C@@H](O)[C@H](n4ccc5c(=O)[nH]c(N)nc54)O[C@@H]3COP(=O)(S)O[C@H]3[C@@H](O)[C@H](n4ccc(=O)[nH]c4=O)O[C@@H]3COP(=O)(S)O[C@H]3[C@@H](O)[C@H](n4ccc5c(=O)[nH]c(N)nc54)O[C@@H]3COP(=O)(S)O[C@H]3[C@@H](O)[C@H](n4cnc5c(N)ncnc54)O[C@@H]3COP(=O)(S)O[C@H]3[C@@H](O)[C@H](n4cnc5c(N)ncnc54)O[C@@H]3CO)[C@@H](OP(=O)(S)OC[C@H]3O[C@@H](n4ccc5c(=O)[nH]c(N)nc54)[C@H](O)[C@@H]3OP(=O)(S)OC[C@H]3O[C@@H](n4ccc(N)nc4=O)[C@H](O)[C@@H]3OP(=O)(S)OC[C@H]3O[C@@H](n4ccc(=O)[nH]c4=O)[C@H](O)[C@@H]3OP(=O)(S)OC[C@H]3O[C@@H](n4ccc(=O)[nH]c4=O)[C@H](O)[C@@H]3OP(=O)(S)OCC(O)COP(=O)(S)O[C@H]3[C@@H](O)[C@H](n4ccc(=O)[nH]c4=O)O[C@@H]3COP(=O)(S)O[C@H]3[C@@H](O)[C@H](n4ccc(=O)[nH]c4=O)O[C@@H]3COP(=O)(S)O[C@H]3[C@@H](O)[C@H](n4ccc(N)nc4=O)O[C@@H]3COP(=O)(S)O[C@H]3[C@@H](O)[C@H](n4ccc5c(=O)[nH]c(N)nc54)O[C@@H]3COP(=O)(S)O[C@H]3[C@@H](O)[C@H](n4ccc(N)nc4=O)O[C@@H]3COP(=O)(S)O[C@H]3[C@@H](O)[C@H](n4cnc5c(N)ncnc54)O[C@@H]3COP(=O)(S)O[C@H]3[C@@H](O)[C@H](n4ccc5c(=O)[nH]c(N)nc54)O[C@@H]3COP(=O)(S)O[C@H]3[C@@H](O)[C@H](n4ccc(=O)[nH]c4=O)O[C@@H]3COP(=O)(S)O[C@H]3[C@@H](O)[C@H](n4ccc5c(=O)[nH]c(N)nc54)O[C@@H]3COP(=O)(S)O[C@H]3[C@@H](O)[C@H](n4cnc5c(N)ncnc54)O[C@@H]3COP(=O)(S)O[C@H]3[C@@H](O)[C@H](n4cnc5c(N)ncnc54)O[C@@H]3CO)[C@H]2O)c(=O)n1 (some centres undefined)	22.6	32.3	inactive	Active	Active	352 pg/mL	26.2 pg/mL	204 pg/mL	
Nc1ncnc2c1ncn2[C@@H]1O[C@H](CO)[C@@H](OP(=O)(S)OC[C@H]2O[C@@H](n3cnc4c(N)ncnc43)[C@H](O)[C@@H]2OP(=O)(S)OC[C@H]2O[C@@H](n3cnc4c(N)ncnc43)[C@H](O)[C@@H]2OP(=O)(S)OC[C@H]2O[C@@H](n3cnc4c(N)ncnc43)[C@H](O)[C@@H]2OP(=O)(S)OC[C@H]2O[C@@H](n3cnc4c(N)ncnc43)[C@H](O)[C@@H]2OP(=O)(S)OC[C@H]2O[C@@H](n3cnc4c(N)ncnc43)[C@H](O)[C@@H]2OP(=O)(S)OC[C@H]2O[C@@H](n3cnc4c(N)ncnc43)[C@H](O)[C@@H]2OP(=O)(S)OC[C@H]2O[C@@H](n3cnc4c(N)ncnc43)[C@H](O)[C@@H]2OP(=O)(S)OC[C@H]2O[C@@H](n3cnc4c(N)ncnc43)[C@H](O)[C@@H]2OP(=O)(S)OC[C@H]2O[C@@H](n3cnc4c(N)ncnc43)[C@H](O)[C@@H]2OP(=O)(S)OC[C@H]2O[C@@H](n3cnc4c(N)ncnc43)[C@H](O)[C@@H]2OP(=O)(S)OCC(O)COP(=O)(S)O[C@H]2[C@@H](O)[C@H](n3cnc4c(N)ncnc43)O[C@@H]2COP(=O)(S)O[C@H]2[C@@H](O)[C@H](n3cnc4c(N)ncnc43)O[C@@H]2COP(=O)(S)O[C@H]2[C@@H](O)[C@H](n3cnc4c(N)ncnc43)O[C@@H]2COP(=O)(S)O[C@H]2[C@@H](O)[C@H](n3cnc4c(N)ncnc43)O[C@@H]2COP(=O)(S)O[C@H]2[C@@H](O)[C@H](n3cnc4c(N)ncnc43)O[C@@H]2COP(=O)(S)O[C@H]2[C@@H](O)[C@H](n3cnc4c(N)ncnc43)O[C@@H]2COP(=O)(S)O[C@H]2[C@@H](O)[C@H](n3cnc4c(N)ncnc43)O[C@@H]2COP(=O)(S)O[C@H]2[C@@H](O)[C@H](n3cnc4c(N)ncnc43)O[C@@H]2COP(=O)(S)O[C@H]2[C@@H](O)[C@H](n3cnc4c(N)ncnc43)O[C@@H]2COP(=O)(S)O[C@H]2[C@@H](O)[C@H](n3cnc4c(N)ncnc43)O[C@@H]2COP(=O)(S)O[C@H]2[C@@H](O)[C@H](n3cnc4c(N)ncnc43)O[C@@H]2CO)[C@H]1O (some centres undefined)	0.3		inactive			183 pg/mL	1.6 pg/mL	0 pg/mL	Active
